How the values were obtained:
[1] = Area under curve in diet-induced obese mice plasma at 10 mg/kg (p.o.) concentration; n=3; type: ADME, organism-based; set-up: dose 10 mg/kg, route oral; conditions: mouse, in vivo, po
[2] = Maximum brain compound (10mg/kg, p.o.) concentration in diet-induced obese mice; type: ADME, organism-based; set-up: dose 10 mg/kg, route oral; conditions: mouse, po
[3] = target: Melanin-concentrating hormone receptor (Homo sapiens, UniProt Q969V1+Q99705); assay: Inhibition of Melanin-concentrating hormone (MCH) mediated [Ca2+] release in IMR-32 cells; type: functional, cell-based
[4] = Maximum plasma compound (10 mg/kg, p.o.) concentration in diet-induced obese mice; type: ADME, organism-based; set-up: dose 10 mg/kg, route oral; conditions: mouse, po
[5] = target: Melanin-concentrating hormone receptor 1 (Homo sapiens) (UniProt Q99705); assay: Inhibitory concentration against human Melanin-concentrating hormone receptor 1 expressed in IMR-32 cells using [125I]MCH
[6] = Area under curve in diet-induced obese mice brain at 10 mg/kg (p.o.) concentration; n=3; type: ADME, organism-based; set-up: dose 10 mg/kg, route oral; conditions: mouse, in vivo, po
[7] = Area under curve in diet-induced obese mice brain at 10 mg/kg (p.o.) concentration; type: ADME, organism-based; set-up: dose 10 mg/kg, route oral; conditions: mouse, in vivo, po
[8] = Area under curve in diet-induced obese mice plasma at 10 mg/kg (p.o.) concentration; type: ADME, organism-based; set-up: dose 10 mg/kg, route oral; conditions: mouse, in vivo, po
[9] = target: Melanin-concentrating hormone receptor 1 (Homo sapiens) (UniProt Q99705); assay: Inhibitory concentration against Melanin-concentrating hormone receptor 1 in human IMR-32 cells
Mus musculus [10] = assay: Body weight of the mice after treatment with the compound (10 mg/kg, p.o.) on day 0 (Vehicle=45.0 1 0.7); n=12; type: functional
Mus musculus [11] = assay: Mean cumulative food intake of mice on day 11 after treatment with compound at 10 mg/kg; n=12; type: functional
Summary of the method: (§1)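 DIO mice, kept on a high-fat diet (60 kcal % fat, 5.2 kcal/g) for about 16 weeks with ad libitum feeding. Given 10 mg/kg po by gavage qd for 14 days in 1% Tween 80/water at 4 mL/kg, alongside vehicle. Food weighed on the first day and periodically thereafter; cumulative intake reported at days 1, 5, 7, 11 and 14. Mean ± SEM, n = 12.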

Mus musculus [12] = assay: Mean cumulative food intake of mice on day 1 after treatment with compound at 10 mg/kg; n=12; type: functional; summary of the method: as §1
Mus musculus [13] = assay: Mean cumulative food intake of mice on day 7 after treatment with compound at 10 mg/kg; n=12; type: functional; summary of the method: as §1
Mus musculus [14] = assay: Mean cumulative food intake of mice on day 14 after treatment with compound at 10 mg/kg; n=12; type: functional; summary of the method: as §1
Mus musculus [15] = assay: Mean cumulative food intake of mice on day 5 after treatment with compound at 10 mg/kg; n=12; type: functional; summary of the method: as §1
Mus musculus [16] = assay: Body weight of the mice after treatment with the compound (10 mg/kg, p.o.) on day 14 (Vehicle=46.9 1 0.8); n=12; type: functional
Mus musculus [17] = assay: Percent change of mice body weight after treatment with the compound (10 mg/kg, p.o.) to that of vehicle; n=12; type: functional
Mus musculus [18] = assay: Body weight of the mice after treatment with the compound (30 mg/kg, p.o.) on day 0 (Vehicle=45.0 1 0.7); type: functional
Mus musculus [19] = assay: Mean cumulative food intake of mice on day 7 after treatment with compound at 100 mg/kg; n=12; type: functional
Summary of the method: (§2)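 Chronic study in DIO mice fed a 60 kcal % fat diet ad libitum, dosed by oral gavage bid for 14 days at 30 or 100 mg/kg in 1% Tween 80/water (4 mL/kg). Food weighed on the first day and periodically thereafter. Cumulative intake reported on days 1, 5, 7, 11 and 14; mean ± SEM, n = 12.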

Mus musculus [20] = assay: Mean cumulative food intake of mice on day 5 after treatment with compound at 30 mg/kg; n=12; type: functional; summary of the method: as §2
Mus musculus [21] = assay: Mean cumulative food intake of mice on day 5 after treatment with compound at 100 mg/kg; n=12; type: functional; summary of the method: as §2
Mus musculus [22] = assay: Body weight of the mice after treatment with the compound (30 mg/kg, p.o.) on day 14 (Vehicle=46.9 1 0.8); type: functional
Mus musculus [23] = assay: Percent change of mice body weight after treatment with the compound (100 mg/kg, p.o.) to that of vehicle; type: functional
Mus musculus [24] = assay: Body weight of the mice after treatment with the compound (100 mg/kg, p.o.) on day 0 (Vehicle=45.0 1 0.7); type: functional
Mus musculus [25] = assay: Mean cumulative food intake of mice on day 1 after treatment with compound at 100 mg/kg; n=12; type: functional; summary of the method: as §2
Mus musculus [26] = assay: Compound (100 mg/kg, bid) tested for reduction of fat mass in mice (vehicle=22.1); type: functional
Mus musculus [27] = assay: Mean cumulative food intake of mice on day 14 after treatment with compound at 100 mg/kg; n=12; type: functional; summary of the method: as §2
Mus musculus [28] = assay: Mean cumulative food intake of mice on day 14 after treatment with compound at 30 mg/kg; n=12; type: functional; summary of the method: as §2
Mus musculus [29] = assay: Body weight of the mice after treatment with the compound (100 mg/kg, p.o.) on day 14 (Vehicle=46.9 1 0.8); type: functional
Mus musculus [30] = assay: Mean cumulative food intake of mice on day 11 after treatment with compound at 100 mg/kg; n=12; type: functional; summary of the method: as §2
Mus musculus [31] = assay: Percent change of mice body weight after treatment with the compound (30 mg/kg, p.o.) to that of vehicle; type: functional
Mus musculus [32] = assay: Mean cumulative food intake of mice on day 1 after treatment with compound at 30 mg/kg; n=12; type: functional; summary of the method: as §2
Mus musculus [33] = assay: Mean cumulative food intake of mice on day 7 after treatment with compound at 30 mg/kg; n=12; type: functional; summary of the method: as §2
Mus musculus [34] = assay: Mean cumulative food intake of mice on day 11 after treatment with compound at 30 mg/kg; n=12; type: functional; summary of the method: as §2

SMILES: O=c1n(-c2ccc(Oc3ccccc3)cc2)ccn1-c1ccc2c(cnn2CCN2CCCC2)c1
- AUC [1]: 1.35 µg/h/mL
- Cmax [2]: 183 ng/g
- IC50 [3]: 654 nM
- Cmax [4]: 543 ng/mL
- IC50 [5]: 5.9 nM
- AUC [6]: 1.71 µg/h/g

SMILES: NC(=O)C1CCN(CCn2ncc3cc(NC(=O)Nc4ccc(Oc5ccccc5)cc4)ccc32)CC1
- IC50 [3]: 171 nM
- IC50 [5]: 134 nM

SMILES: O=C(NCCc1ccc(Oc2ccccc2)cc1)Nc1ccc2c(cnn2CCN2CCCC2)c1
- IC50 [3]: > 10000 nM
- IC50 [5]: 545 nM

SMILES: O=C(Cc1ccc(OCc2ccccc2)cc1)Nc1ccc2cnn(CCN3CCCC3)c2c1
- AUC [7]: 1.33 µg·h/g
- IC50 [3]: 11 nM
- Cmax [4]: 596 ng/mL
- AUC [8]: 2.12 µg/h/mL
- IC50 [9]: 1.4 nM

SMILES: O=C(Nc1ccc(Oc2ccccc2)cc1)Nc1ccc2c(cnn2CCCN2CCC(O)CC2)c1
- IC50 [3]: 894 nM
- IC50 [5]: 91.5 nM

SMILES: O=C(Nc1ccc2cnn(CCN3CCCC3)c2c1)NC1CCN(Cc2ccccc2)CC1
- IC50 [3]: > 10000 nM
- IC50 [5]: 4510 nM

SMILES: O=C1N(c2ccc(Oc3ccccc3)cc2)CCN1c1ccc2c(cnn2CCN2CCCC2)c1
- IC50 [3]: 1120 nM
- IC50 [5]: 19.8 nM

SMILES: O=C(Nc1ccc(OCc2ccccc2)cc1)Nc1ccc2c(cnn2CCN2CCCC2)c1
- IC50 [3]: > 10000 nM
- IC50 [5]: 41.3 nM

SMILES: CCN[C@@H](C)Cc1cccc(C(F)(F)F)c1 [DEXFENFLURAMINE]
- Body weight (Mus musculus [10]): 42.7 g
- Activity (Mus musculus [11]): 31.1
- Activity (Mus musculus [12]): 0.89
- Activity (Mus musculus [13]): 17.8
- Activity (Mus musculus [14]): 39.9
- Activity (Mus musculus [15]): 8.44
- Body weight (Mus musculus [16]): 39.8 g
- Change in body weight (Mus musculus [17]): 9.12%

SMILES: O=C(Nc1ccc(Oc2ccccc2)cc1)Nc1ccc2c(cnn2CCN2CCC(O)CC2)c1
- IC50 [3]: > 10000 nM
- IC50 [5]: 6130 nM

SMILES: O=C(CNCc1ccc(Oc2ccccc2)cc1)Nc1ccc2ccn(CCN3CCCC3)c2c1
- AUC [7]: 0.674 µg·h/g
- IC50 [3]: 1810 nM
- AUC [8]: 1.16 µg/h/mL
- IC50 [9]: 299 nM

SMILES: O=C(Nc1ccc(Oc2ccccc2)cc1)Nc1ccc2c(cnn2CCN2CCCC2)c1
- AUC [1]: 5.35 µg/h/g
- Body weight (Mus musculus [18]): 42.3 g
- Activity (Mus musculus [19]): 13.6
- Activity (Mus musculus [20]): 11.2
- Activity (Mus musculus [21]): 7.86
- Cmax [2]: 260 ng/g
- Body weight (Mus musculus [22]): 42.3 g
- Change in body weight (Mus musculus [23]): -17.1%
- Body weight (Mus musculus [24]): 42.5 g
- Cmax [4]: 246 ng/mL
- Activity (Mus musculus [25]): 2.17
- Activity (Mus musculus [26]): 16.6 g
- Activity (Mus musculus [27]): 29.4
- Activity (Mus musculus [28]): 39.8
- Body weight (Mus musculus [29]): 36.3 g
- Activity (Mus musculus [30]): 23.6
- Change in body weight (Mus musculus [31]): -3.41%
- Activity (Mus musculus [32]): 3
- Activity (Mus musculus [33]): 20.1
- AUC [6]: 1.43 µg/h/g
- Activity (Mus musculus [34]): 32.4

SMILES: O=C(NCCc1ccc(Oc2ccccc2)cc1)Nc1ccc2cnn(CCN3CCCC3)c2c1
- AUC [1]: 0.335 µg/h/g
- IC50 [3]: 178 nM
- Cmax [4]: 86 ng/mL
- IC50 [5]: 34.3 nM
- AUC [6]: 0 µg/h/g

SMILES: NC(=O)C1CCN(CCCn2ncc3cc(NC(=O)Nc4ccc(Oc5ccccc5)cc4)ccc32)CC1
- IC50 [3]: 2880 nM
- IC50 [5]: 40.6 nM

SMILES: O=C(Nc1ccc(Oc2ccccc2)cc1)Nc1cccc2c1cnn2CCN1CCCC1
- IC50 [3]: > 10000 nM
- IC50 [5]: 1850 nM

SMILES: CC(C)CNCCn1ncc2cc(NC(=O)Nc3ccc(Oc4ccccc4)cc3)ccc21
- IC50 [3]: 751 nM
- IC50 [5]: 1.8 nM

SMILES: COC[C@@H]1CCCN1CCn1ncc2cc(NC(=O)Nc3ccc(Oc4ccccc4)cc3)ccc21
- IC50 [3]: 516 nM
- IC50 [5]: 38.7 nM

SMILES: O=C(NCc1ccc(Oc2ccccc2)cc1)Nc1ccc2cnn(CCN3CCCC3)c2c1
- IC50 [3]: 626 nM
- IC50 [5]: 78.5 nM

SMILES: O=C(NCc1ccc(Oc2ccccc2)cc1)Nc1ccc2c(cnn2CCN2CCCC2)c1
- IC50 [3]: > 10000 nM
- IC50 [5]: 508 nM

SMILES: COC[C@@H]1CCCN1CCCn1ncc2cc(NC(=O)Nc3ccc(Oc4ccccc4)cc3)ccc21
- IC50 [3]: 1177 nM
- IC50 [5]: 82.9 nM

SMILES: O=C(Nc1ccc(Oc2ccccc2)cc1)Nc1ccc2c(cnn2CCN2CCC(F)(F)C2)c1
- IC50 [3]: > 10000 nM
- IC50 [5]: 305 nM

SMILES: O=C(Nc1ccc(OCc2ccccc2)cc1)Nc1ccc2cnn(CCN3CCCC3)c2c1
- IC50 [3]: 7140 nM
- IC50 [5]: 113 nM

SMILES: O=C(Nc1ccc(Oc2ccccc2)cc1)Nc1ccc2c(cnn2CCNC2CCCC2)c1
- IC50 [3]: 147 nM
- IC50 [5]: 2.4 nM

SMILES: O=C(Nc1ccc(Oc2ccccc2)cc1)Nc1ccc2cnn(CCN3CCCC3)c2c1
- IC50 [3]: > 10000 nM
- IC50 [5]: 581 nM

SMILES: O=C(Nc1ccc(OCc2ccccc2)cc1)Nc1cccc2c1cnn2CCN1CCCC1
- IC50 [3]: > 10000 nM
- IC50 [5]: 1050 nM

Reference: ChEMBL document CHEMBL1145269, “Synthesis and evaluation of urea-based indazoles as melanin-concentrating hormone receptor 1 antagonists for the treatment of obesity” (Bioorg Med Chem Lett, 2005)
